Laboratory results published in ChEMBL document CHEMBL4811317, “Inhibitory activities of anthraquinone and xanthone derivatives against transthyretin amyloidogenesis” (Bioorg Med Chem, 2021).
pIC50: −log10 of the molar value. In brackets after ≈: the same amount, converted by molar mass. Activity calls are given as the source filed them. No cut-off for these calls is given here.

Assays:
Transthyretin = Transthyretin (Homo sapiens, UniProt P02766, V50M); test: Inhibition of acid-mediated aggregation of TTR V30M mutant (unknown origin) expressed in Escherichia coli pretreated for 30 mins at pH 7 followed by protein dilution in acetate buffer and further incubated for 96 hrs at pH 4.6 by thioflavin-T fluorescence assay
[1] = Volume of distribution at steady state in Sprague-Dawley rat at 0.1 mg/kg, iv measured up to 8 hrs by LC-MS/MS analysis; assay type: ADME, organism-based; settings: in vivo, read-out: Vdss
Method in brief: (§1)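 Male Sprague Dawley rats (7 weeks old, n = 2) given compound in 10% DMSO/0.1 M phosphate pH 8.5, i.v. or p.o. Caudal-vein blood at 5 min (i.v.), 15, 30 min, 1, 2, 4, 8 h; plasma precipitated with acetonitrile/IS, LC-MS/MS. Non-compartmental analysis; bioavailability = AUC∞(p.o.)/AUC∞(i.v.).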

[2] = AUC infinity in Sprague-Dawley rat at 0.1 mg/kg, iv measured up to 8 hrs by LC-MS/MS analysis; assay type: ADME, organism-based; design: route intravenous, dose 0.1 mg/kg, time <=8; settings: in vivo
[3] = target: Transthyretin (Homo sapiens) (UniProt P02766); test: Binding affinity to TTR V30M mutant (unknown origin) expressed in Escherichia coli by isothermal titration calorimetry
[4] = Bioavailability in Sprague-Dawley rat at 0.1 mg/kg, iv measured up to 8 hrs by LC-MS/MS analysis; assay type: ADME, organism-based; settings: in vivo; method in brief: as §1
[5] = Protein binding in Sprague-Dawley rat plasma assessed as unbound fraction at 1 uM measured after 4 hrs by equilibrium dialysis assay; assay type: ADME, cell-free
Method in brief: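 Rat plasma spiked at 1 μM, equilibrium dialysis (8K MWCO) against 0.1 M phosphate pH 7.4 for 4 h at 37 °C, 1000 rpm. Unbound fraction = buffer/plasma concentration ratio. At least two technical replicates.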

[6] = Metabolic stability in Sprague-Dawley rat liver microsomes assessed as residual rate at 1 uM measured after 30 mins by LC-MS/MS analysis; assay type: ADME, Microsome; settings: read-out: Stabilty
[7] = Aqueous solubility of the compound in pH 6.8 JP2 fluid measured after 4 hrs by HPLC-UV analysis; assay type: physicochemical
Method in brief: (§2)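 Test compound diluted from 10 mM DMSO stock 2:165 into JP 1st fluid (pH 1.2) or JP 2nd fluid (pH 6.8); mixed 4 h at 37 °C with rotation at 1000 rpm, then filtered through 0.45 μm PVDF by centrifugation. At least two technical replicates.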

[8] = Elimination half life in Sprague-Dawley rat at 0.1 mg/kg, iv measured up to 8 hrs by LC-MS/MS analysis; assay type: ADME, organism-based; settings: in vivo, read-out: beta t1/2 (converted); method in brief: as §1
[9] = Metabolic stability in Sprague-Dawley rat liver microsomes assessed as residual rate at 1 uM preincubated for 5 mins followed by NADPH addition and measured after 30 mins by LC-MS/MS analysis; assay type: ADME, Microsome; settings: time 35 min, read-out: Stabilty
Method in brief: (§3)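 Rat liver microsomes 0.2 mg/mL with 1 μM compound, 1 mM EDTA, 0.1 M phosphate pH 7.4; 5 min preincubation, then 1 mM NADPH (final) added, 30 min at 37 °C, 60 rpm. Quenched in cold acetonitrile/internal standard, supernatant by LC-MS/MS against time zero. CLint scaled with 44.8 mg protein/g liver, 40.0 g liver/kg. At least two technical replicates.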

[10] = Aqueous solubility of the compound in pH 1.2 JP1 fluid measured after 4 hrs ny HPLC-UV analysis; assay type: physicochemical; method in brief: as §2
[11] = AUC (0 to 8 hrs) in Sprague-Dawley rat at 0.1 mg/kg, po measured up to 8 hrs by LC-MS/MS analysis; assay type: ADME, organism-based; design: route oral, dose 0.1 mg/kg, time <=8; settings: in vivo
[12] = Permeability of the compound at 10 uM measured after 4 hrs by PAMPA based LC-MS analysis; assay type: ADME; settings: read-out: permeability
Method in brief: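 PAMPA on pre-coated plates: donor 10 μM compound in 5% DMSO/0.1 M phosphate pH 6.4, acceptor 5% DMSO/0.1 M phosphate pH 7.4; 4 h at 37 °C without agitation. Donor, acceptor and initial donor solutions quantified by LC-MS/MS; recovery above 90%. Antipyrine, metoprolol, sulfasalazine as references. At least two technical replicates.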

[13] = Cmax in Sprague-Dawley rat at 0.1 mg/kg, iv measured up to 8 hrs by LC-MS/MS analysis; assay type: ADME, organism-based; design: route intravenous, dose 0.1 mg/kg, time <=8; settings: in vivo; method in brief: as §1
[14] = Cmax in Sprague-Dawley rat at 0.1 mg/kg, po measured up to 8 hrs by LC-MS/MS analysis; assay type: ADME, organism-based; design: route oral, dose 0.1 mg/kg, time <=8; settings: in vivo; method in brief: as §1
[15] = AUC (0 to 8 hrs) in Sprague-Dawley rat at 0.1 mg/kg, iv measured up to 8 hrs by LC-MS/MS analysis; assay type: ADME, organism-based; design: route intravenous, dose 0.1 mg/kg, time <=8; settings: in vivo
[16] = Tmax in Sprague-Dawley rat at 0.1 mg/kg, po measured up to 8 hrs by LC-MS/MS analysis; assay type: ADME, organism-based; settings: in vivo; method in brief: as §1
[17] = Total clearance in Sprague-Dawley rat at 0.1 mg/kg, iv measured up to 8 hrs by LC-MS/MS analysis; assay type: ADME, organism-based; settings: in vivo; method in brief: as §1
[18] = Intrinsic clearance in Sprague-Dawley rat liver microsomes at 1 uM preincubated for 5 mins followed by NADPH addition and measured after 30 mins by LC-MS/MS analysis; assay type: ADME, Microsome; settings: time 35 min, read-out: CLH; method in brief: as §3

SMILES | pIC50 (Transthyretin) | also measured
O=C(O)c1cc(Cl)c2c(c1)C(=O)c1ccccc1C2=O | 4.92 | 
O=C(O)c1ccc2c(c1)C(=O)c1ccccc1C2=O | 4.55 | 
O=C1c2ccccc2C(=O)c2c(O)ccc(O)c21 [QUINIZARIN] | < 4.00 | 
Nc1c(O)c(S(=O)(=O)O)c(O)c2c1C(=O)c1ccccc1C2=O | 4.96 | 
O=C1c2ccc(O)cc2C(=O)c2c1ccc(O)c2O | 4.92 | 
Cc1cc(C(=O)O)cc2c1C(=O)c1ccccc1C2=O | 4.89 | 
O=C1c2cccc(O)c2C(=O)c2c(O)cccc21 [DANTHRON] | < 4.00 | 
O=C(O)c1ccc2c(=O)c3ccccc3oc2c1 | 4.72 | 
Cc1ccc2c(=O)c3ccccc3oc2c1 | < 4.00 | 
O=C(O)c1ccc2oc3cccc(Cl)c3c(=O)c2c1 | 4.89 | 
O=C(O)c1ccc2oc3ccccc3c(=O)c2c1 | 4.66 | 
O=C(O)c1ccc2nc(-c3cc(Cl)cc(Cl)c3)oc2c1 |  | Vd [1]: 0.375 L/kg; AUC(0-inf) [2]: 4330 ng·h/mL; Activity [3]: Active; bioavailability [4]: 55.8%; fraction unbound at 4 h, 1 µM [5]: 0.0051; remaining at 0.5 h, 1 µM [6]: 88%; solubility at 4 h [7]: > 100 µM; half-life [8]: 12 h; remaining at 0.5 h, 1 µM [9]: 88%; solubility at 4 h [10]: 0.088 µM (≈ 0.0271 µg/mL); AUC(0-t) [11]: 956 ng·h/mL; Papp at 4 h, 10 µM [12]: > 50 ×10⁻⁶ cm/s; Cmax [13]: 537 ng/mL; Cmax [14]: 163 ng/mL; AUC(0-t) [15]: 1710 ng·h/mL; Tmax [16]: 8 h; clearance [17]: 0.383 mL/min/kg; CLint scaled at 1 µM [18]: 38.7 mL/min/kg
O=C(O)c1ccc2oc3c(Cl)cccc3c(=O)c2c1 | 4.89 | 
Cc1cc(C(=O)O)c2c(c1)C(=O)c1ccccc1C2=O | 4.35 | 
O=C1c2ccccc2C(=O)c2c1ccc(O)c2O [ATHRAQUINONES A] | < 4.00 | 
O=C(O)c1ccc2c(=O)c3c(Cl)cccc3oc2c1 | 5.00 | 
O=C1c2ccc(O)c(O)c2C(=O)c2c(O)ccc(O)c21 [QUINALIZARIN] | < 4.00 | 
CC(=O)Oc1cccc2c1C(=O)c1ccc(C(=O)O)cc1C2=O | 5.00 | 
O=C1c2ccccc2C(=O)c2c(O)c(O)cc(O)c21 [PURPURIN] | 4.92 | 
O=C(O)c1cc(C(=O)O)c2c(c1)C(=O)c1ccccc1C2=O | < 4.00 | 
Cc1cc(O)c2c(c1)C(=O)c1cc(O)cc(O)c1C2=O [EMODIN] | < 4.00 | 
O=C(O)c1ccc2c(=O)c3cccc(Cl)c3oc2c1 | 5.11 | 
